Assay outcomes from PubChem BioAssay.
DSG3 Ab inh = human desmoglein-3 autoantibody binding inhibition | P32926 | 0.48% of 310,000 active | DSG3-coupled beads, scFv-anti-DSG3-GFP binding, flow cytometry; stronger effect = lower value | binding (percent of control), % at 10 µM | AID 588358;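 active = binding more than 3 SD below its plate's average and above zero; inconclusive = below that plate limit but binding exactly zero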;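 note: hits lower antibody fragment binding to DSG3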
Vif inh = blocks HIV Vif function; 0.35% of 340,000 active; HEK293T cells, Vif self-association by quenched fluorescence, imaging, 24 h; inhibition, % at 7.49 µM; AID 602346; in the data active = inhibition above about 50%, passing the limit was not always enough; inconclusive = no clear call, values can overlap the other calls; inactive = below about 31%
T cell HTS = T cell immune modulators affecting CD8 T cell-vesicle binding. 0.068% of 330,000 active. AID 2052. 2C CD8+ T cell-vesicle binding, flow cytometry; stronger effect = lower value. response (vesicle binding), % at 7 µM;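 active = response, share of CD8 T cells binding vesicles, and their 90th percentile fluorescence all below set limits, cut at about 80% in these data, passing the limit was not always enough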;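 note: values below 100% mean blocked vesicle binding to the CD8+ T cells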
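System: murine 2C transgenic CD8+ T lymphocytes; also added: QL9-loaded Drosophila micro-vesicles; times: binding 1.5 h at 37 °C; measured by: flow cytometry, PE anti-B7-1 (FL2) versus Alexa647 anti-CD8 (FL8), PFA-fixed; control set: Peptide-free naked vesicles (low) and QL9 vesicles with 0.7% DMSO vehicle (high)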
Myeloid diff 2 = promotes myeloid progenitor differentiation. 1% of 360,000 active. calls only at 10 µM. AID 624256. ER-HoxA9 myeloid progenitors, lysozyme-GFP differentiation, flow cytometry;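 active = normalized GFP-positive differentiation at or above the plate's own cutoff, the solvent-only control mean plus 3 SD; inconclusive = no clear call, values can overlap the other calls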;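 note: cells exposed to compound for four days before flow analysis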
* marks the source's active call; other numbers are inactive results; i = inactive; ? = inconclusive; · = no result shown; + = active, no number. An excerpt weighted towards active compounds, which were near 1.7% of everything screened.

SMILES	DSG3 Ab inh	Vif inh	T cell HTS	Myeloid diff 2
O=C1NC[C@@H](CCCCN2C[C@H](Cc3ccccc3)N(CCc3ccccc3)C(=O)C2=O)N(CCc2ccccc2)C1=O	·	·	·	i
Cc1sc(NC(=O)c2sc3nc4c(C)cccc4cc3c2N)c(C#N)c1C	93.5	53.2*	470.2	+
CN(C)Cc1c(C(=O)N/N=C/c2cccc3ccccc23)nnn1-c1nonc1N	56.2*	2.6	380.0	?
O=C(C1CCCCC1)N1C[C@H](n2cc(C3CC3)nn2)[C@@H](O)C[C@@H]1c1ccc(Cl)cc1	·	-4.9	·	i
CC(=O)Nc1ccc2cc3ccc(NC(C)=O)cc3nc2c1	118.1	8.4	299.7	+
Nc1cccc(C(=O)c2ccccc2C(=O)O)c1	77.8*	-6.4	·	i
Cc1ccc(NC(=O)C2CCN(c3ncnc4sc(C)c(C)c34)CC2)cc1S(=O)(=O)N(C)C	103.8	-17.3	203.5	i
CCOC(=O)C1(CCOc2ccccc2)CCN(CC=C(C)C)CC1	102.8	-3.2	195.4	+
Cc1onc(-c2ccccc2)c1C(=O)NC(=S)NNC(=O)c1ccc(O)cc1O	99.4	-25.3	439.4	·
CCOc1cc(/C=N/NC(=O)c2cccnc2)ccc1OCC(=O)N(C)C	78.2*	1.4	232.8	i
COc1cc(/C=C2/C(=N)N3C=CSC3=NC2=O)ccc1OCCOc1ccc(NC(C)=O)cc1	85.9	60.6*	231.3	i
CC1(C)CC(=O)C2=C(C1)Nc1ccccc1N(C(=O)C1CC1)C2c1ccco1 (stereo unspecified)	105.1	51.8*	338.4	i
CCOC(=O)C1CCCN(S(=O)(=O)c2ccc(C)cc2)C1 (stereo unspecified)	·	-1.1	579.8	i
O=C(O)C1Nc2c(C(=O)N3CCOCC3)cccc2C2C=CCC12 (stereo unspecified)	85.8	·	231.9	i
COc1ccc(/C=N/Nc2nnc(Cc3ccc(OC)c(OC)c3)c(=O)[nH]2)cc1OC	109.7	19.8	397.4	i
CCC(C)(C)NC(=O)C(c1ccco1)N(C(=O)c1csnn1)c1cccc(F)c1 (stereo unspecified)	·	-1.2	268.2	+
COc1ccc(Cc2nnc(N/N=C/c3ccc(N(C)C)cc3)[nH]c2=O)cc1OC	77.4*	0.7	333.7	i
COc1ccc(C2c3cc(OC)c(OC)cc3CCN2C(=O)c2ccccc2)cc1OC (stereo unspecified)	101.1	8.7	248.4	i
COc1ccc(CN2CCC[C@]3(N[C@H](c4ccc(C)cc4)[C@@H]4C(=O)N(C)C(=O)[C@@H]43)C2=O)cc1	·	-2.6	·	i
COC(=O)C1=CN(c2ccc3c(c2)OCO3)C(N)=C(C#N)C1c1ccccc1 (stereo unspecified)	·	·	·	+
Cc1cccc(-n2c(SCC(=O)Nc3ncc(Cl)cc3Cl)nc3ccccc32)c1	97.2	-1.6	195.5	+
CCCCOC(=O)CSc1nc(N)c(C#N)c(-c2ccc(OC)cc2)c1C#N	-28.5*	19.0	228.8	i
CCc1ccc(-c2nc(CCl)cs2)cc1	100.3	100.0*	240.9	i
Cc1cccc2cc(COC(=O)C3CCCCC3)c(=O)[nH]c12	-4.6*	-5.5	239.0	i
CC(C)OC(=O)c1cc(C(=O)c2cc(Cl)ccc2O)coc1=N	97.9	-6.1	232.4	+
SMILES	DSG3 Ab inh	Vif inh	T cell HTS	Myeloid diff 2
O=[N+]([O-])c1cc(S(=O)(=O)N2CCCC2)ccc1NN=C1CCCCC1	102.5	1.9	232.8	i
CC(C)N1C(=O)c2ccccc2NC(=O)C1C(=O)NCc1ccccc1 (stereo unspecified)	·	·	·	i
COc1ccccc1-c1cc(NC=O)c2ncc(-c3cccc(C(F)(F)F)c3)n2c1	·	·	·	i
CC(=O)Oc1ccc(N(C(C)=O)S(=O)(=O)c2ccc(C)cc2)c2ccccc12	110.6	-2.6	241.2	+
CCCOC(=O)CSc1nc(N)c(C#N)c(-c2ccco2)c1C#N	·	-10.9	347.8	i
CSCC[C@H](NC(=O)Nc1cccc(Br)c1)C(=O)O	105.7	3.1	205.5	+
Cc1cccc(NC(=O)c2sc3nc4c(c(-c5cccs5)c3c2N)CN(C)CC4)c1	99.7	6.5	391.5	+
O=C(COC(=O)CN1C(=O)c2ccccc2C1=O)Nc1ccccc1C(F)(F)F	84.5*	9.0	·	i
CC(=O)NC(C)(c1ccccc1)c1nc(-c2cccc3cccnc23)cs1 (stereo unspecified)	·	-10.5	·	i
O=C(c1ccccc1F)N1CCN(C(=O)C(c2ccccc2)c2ccccc2)CC1	101.6	-0.5	397.2	i
O=c1nc(-c2ccccc2)c2ccccc2[nH]1	87.6*	7.9	417.2	i
Cc1ccsc1C(=O)OCC(=O)c1cc(C)n(C)c1C	106.1	4.7	411.1	i
CN(C)S(=O)(=O)c1ccc(C(=O)Nc2ccccc2OC(F)(F)C(F)F)cc1	·	-6.2	·	+
O=C(C[C@@H]1CC[C@@H](NC(=O)Nc2cccc(F)c2)[C@@H](CO)O1)NCC1CCCCC1	·	·	·	i
Cc1cccc2cc3c(N)c(C(=O)N4CCc5ccccc54)sc3nc12	125.1	10.6	182.9	+
CCN1/C(=C2\SC(=S)N(Cc3ccccc3)C2=O)Sc2ccccc21	91.4	1.6	274.3	i
O=C1CCC(C(=O)NCCN2C(=O)S/C(=C\c3cccnc3)C2=O)=NN1	120.5	10.8	186.3	i
Cc1cc2nc(NC(=O)C3(C)CCN(C)C3)[nH]c2cc1C (stereo unspecified)	·	-7.7	·	i
COc1cccc(OCc2cc(/C=N/Nc3ccc(C(=O)O)cc3)ccc2OC)c1	61.2*	2.5	368.6	i
CC1CC2(CCCCC2)Nc2ccc3ccccc3c21 (stereo unspecified)	99.7	-47.5	204.0	+
CCN(CC(=O)Nc1c(F)cccc1F)C(=O)CCN1C(=O)c2cccc([N+](=O)[O-])c2C1=O	98.8	2.9	274.8	i
O=c1c2nnn(-c3ccccc3)c2ncn1C/C=C/c1ccccc1	70.1*	·	i	i
Cc1cccc2cc(CN(C(=O)c3cccc([N+](=O)[O-])c3)C(C)C)c(=O)[nH]c12	59.5*	10.2	218.5	i
O=C(CCN1CCN(Cc2ccccc2)CC1)NNC(=O)c1ccc(Cl)c(Cl)c1	99.2	·	·	i
CCCCNC1=CC(=O)C(=O)c2ccccc21	99.2	0.9	419.1	+
O=c1ccn([C@@H]2O[C@H](CNCc3cccn3-c3nccs3)[C@@H](O)[C@H]2O)c(=O)[nH]1	·	0.8	·	i
OCc1ccc(-c2cncc3nccn23)cc1	·	-5.2	·	i
CCOC(=O)N1CCN(C(=O)CN(C2CCCCC2)S(=O)(=O)c2ccc(Cl)cc2)CC1	99.6	2.0	570.7	+
CCOC(=O)c1c(N)nn(C(=O)C(C)(C)C)c1-c1ccccc1	91.6*	-13.8	973.8	i
CC(=O)Oc1cc2c(cc1OC(C)=O)C(=O)CCCC2	100.5	57.2*	·	i
